# Source: ChEMBL document CHEMBL1156237, “Antiviral activity of benzimidazole derivatives. II. Antiviral activity of 2-phenylbenzimidazole derivatives” (Bioorg Med Chem, 2010)
# The source made the active and inactive calls.
# Test system: Hepatitis C virus
# Test: Inhibition of HCV 1b NS5B Cdelta21 RNA dependent RNA polymerase expressed in Escherichia coli after 30 mins by fluorescence assay
# Assay type: functional, Hepatitis C virus subtype 1b
# Details: 0.5 h
# Outline: (§1)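 N-His-tagged NS5B from E. coli Rosetta2(DE3)pLysS (BVDV C-terminal Δ24; HCV1b Δ21), Ni-NTA purified, 500–600 ng per 20 µL reaction. Template 10 µg/mL poly(rC), primer 0.1 µg/mL oligo(rG)12, substrate 80 µM GTP; 20 mM Tris pH 7.0, 0.5 mM MnCl2 or 5 mM MgCl2, 5% DMSO. Enzyme pre-incubated with drug 30 min at room temperature.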
row,Structure (SMILES),IC50 [µM]
1,Nc1ccc(-c2nc3cc([N+](=O)[O-])ccc3[nH]2)cc1,33
2,CC(=O)Nc1ccc(-c2nc3cc(Cl)c(Cl)cc3[nH]2)cc1,5
3,CC(=O)Nc1ccc(-c2nc3cc([N+](=O)[O-])ccc3[nH]2)cc1,30

# Test system: not listed separately
# Test: Cytotoxicity against human MT4 cells after 96 hrs by MTT assay
# Assay type: cell-based
# Details: MT4 cells
# Outline: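 Exponentially growing MT-4 cells at 1 × 10^5 cells/mL in RPMI-1640 with 10% FCS, exposed to serial compound dilutions at 37 °C, 5% CO2. Viability by MTT after 96 h; CC50 is the concentration reducing viability of mock-infected cells by 50%.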
row,Structure (SMILES),CC50 at 96 h [µM]
1,Nc1ccc(-c2nc3cc([N+](=O)[O-])ccc3[nH]2)cc1,100
2,CC(=O)Nc1ccc(-c2nc3cc(Cl)c(Cl)cc3[nH]2)cc1,> 100
3,CC(=O)Nc1ccc(-c2nc3cc([N+](=O)[O-])ccc3[nH]2)cc1,> 100

# Test system: not listed separately
# Test: Selectivity index, ratio of CC50 for MDBK cells to EC50 for Bovine viral diarrhea virus NADL
# Assay type: toxicity, cell-based
# Details: cattle, read-out: Ratio CC50/EC50
row,Structure (SMILES),selectivity ratio
1,Nc1ccc(-c2nc3cc([N+](=O)[O-])ccc3[nH]2)cc1,53
2,CC(=O)Nc1ccc(-c2nc3cc(Cl)c(Cl)cc3[nH]2)cc1,58
3,CC(=O)Nc1ccc(-c2nc3cc([N+](=O)[O-])ccc3[nH]2)cc1,> 125

# Test system: Human alphaherpesvirus 1
# Test: Antiviral activity against HSV1 KOS infected in african green monkey Vero cells after 3 days by plaque reduction assay
# Assay type: functional, organism-based
# Details: Human alphaherpesvirus 1, KOS, 72 h
# Outline: (§2)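 Plaque reduction assay. Vero 76 cells at 2 × 10^5/well, grown overnight to confluence in D-MEM with 10% FBS. Infected 2 h with 50–100 PFU/well, unadsorbed virus removed. Overlay of D-MEM with 1% inactivated FBS and 0.75% methylcellulose, with or without serial compound dilutions. Incubated at 37 °C for 3 days (HSV-1 KOS, CVB-2 Ohio-1) or 5 days (RSV A2). Fixed and stained with crystal violet in 50% ethanol; plaques counted; EC50 by linear regression.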
row,Structure (SMILES),EC50 [µM]
1,Nc1ccc(-c2nc3cc([N+](=O)[O-])ccc3[nH]2)cc1,> 100
2,CC(=O)Nc1ccc(-c2nc3cc(Cl)c(Cl)cc3[nH]2)cc1,> 100
3,CC(=O)Nc1ccc(-c2nc3cc([N+](=O)[O-])ccc3[nH]2)cc1,> 100

# Test system: Coxsackievirus B2
# Test: Antiviral activity against Human coxsackievirus B2 Ohio-1 infected in african green monkey Vero cells after 3 days by plaque reduction assay
# Assay type: functional, organism-based, Coxsackievirus B2 (strain Ohio-1)
# Details: Enterovirus B, Vero, 72 h
# Outline: as §2
row,Structure (SMILES),EC50 [µM]
1,Nc1ccc(-c2nc3cc([N+](=O)[O-])ccc3[nH]2)cc1,> 100
2,CC(=O)Nc1ccc(-c2nc3cc(Cl)c(Cl)cc3[nH]2)cc1,> 100
3,CC(=O)Nc1ccc(-c2nc3cc([N+](=O)[O-])ccc3[nH]2)cc1,> 100

# Test system: not listed separately
# Test: Cytotoxicity against human HuH7 cells after 72 hrs
# Assay type: cell-based, Huh-7
# Details: not given
# Outline: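 GS4.1 replicon cells treated as in the replicon assay (twofold dilutions up to 75 µM, 72 h). Viability by CellTiter 96 AQueous One Solution; CC50 from % cytotoxicity versus concentration.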
row,Structure (SMILES),CC50 at 72 h [µM]
1,CC(=O)Nc1ccc(-c2nc3cc(Cl)c(Cl)cc3[nH]2)cc1,> 75
2,CC(=O)Nc1ccc(-c2nc3cc([N+](=O)[O-])ccc3[nH]2)cc1,> 90

# Test system: Poliovirus 1
# Test: Antiviral activity against Polio virus type1 Sabin strain Chat infected in african green monkey Vero cells after 2 days by plaque reduction assay
# Assay type: functional, organism-based, Human poliovirus 1 strain Sabin
# Details: Enterovirus C, 48 h
row,Structure (SMILES),EC50 [µM]
1,Nc1ccc(-c2nc3cc([N+](=O)[O-])ccc3[nH]2)cc1,> 100
2,CC(=O)Nc1ccc(-c2nc3cc(Cl)c(Cl)cc3[nH]2)cc1,> 100
3,CC(=O)Nc1ccc(-c2nc3cc([N+](=O)[O-])ccc3[nH]2)cc1,> 100

# Test system: not listed separately
# Test: Selectivity index, ratio of CC50 for human MT4 cells to EC50 for Bovine viral diarrhea virus NADL
# Assay type: toxicity, cell-based
# Details: read-out: Ratio CC50/EC50
row,Structure (SMILES),selectivity ratio
1,Nc1ccc(-c2nc3cc([N+](=O)[O-])ccc3[nH]2)cc1,67
2,CC(=O)Nc1ccc(-c2nc3cc(Cl)c(Cl)cc3[nH]2)cc1,> 100
3,CC(=O)Nc1ccc(-c2nc3cc([N+](=O)[O-])ccc3[nH]2)cc1,> 125

# Test system: not listed separately
# Test: Cytotoxicity against BHK cells after 48 to 96 hrs by MTT assay
# Assay type: cell-based, Mesocricetus auratus
# Details: hamster
# Outline: (§3)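 Cell seeding: MDBK at 6 × 10^5 cells/mL in MEM-E with 10% horse serum and 1 mM Na pyruvate; BHK at 1 × 10^6 cells/mL in MEM-E with 10% FBS. Serial compound dilutions, 37 °C, 5% CO2. Viability of mock-infected cells by MTT after 48–96 h; CC50 is the concentration reducing viability by 50%.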
row,Structure (SMILES),CC50 [µM]
1,Nc1ccc(-c2nc3cc([N+](=O)[O-])ccc3[nH]2)cc1,> 100
2,CC(=O)Nc1ccc(-c2nc3cc(Cl)c(Cl)cc3[nH]2)cc1,> 100
3,CC(=O)Nc1ccc(-c2nc3cc([N+](=O)[O-])ccc3[nH]2)cc1,> 100

# Test system: Bovine viral diarrhea virus 1
# Test: Antiviral activity against Bovine viral diarrhea virus NADL infected in MDBK cells assessed as inhibition of post viral entry pre-budding stage of replication administered at 13 hrs post infection measured after 24 to 36 hrs by plaque reduction assay
# Assay type: functional, organism-based
# Details: Bovine viral diarrhea virus 1-NADL
# Outline: (§4)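 MDBK monolayers inoculated at room temperature with BVDV NADL, 300 PFU (m.o.i. 0.01 PFU/cell), 60 min adsorption, washed, kept in MEM-E + 1 mM Na pyruvate + 0.5% inactivated FBS at 37 °C. Medium containing 10× compound added for one window (−1–0, 0–2, 2–4 … 12–14 h), then washed out and fresh medium given. CPE scored at 24–36 h; viral titre by plaque assay.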
row,Structure (SMILES),Activity
1,CC(=O)Nc1ccc(-c2nc3cc([N+](=O)[O-])ccc3[nH]2)cc1,Active

# Test system: not listed separately
# Test: Cytotoxicity against african green monkey Vero cells
# Assay type: cell-based
# Details: chlorocebus sabaeus
# Outline: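 Vero 76 monolayers exposed to serial compound dilutions, run in parallel on the same 24-well plates as the plaque-reduction assays. CC50 is the concentration reducing viability of mock-infected cells by 50%.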
row,Structure (SMILES),CC50 [µM]
1,Nc1ccc(-c2nc3cc([N+](=O)[O-])ccc3[nH]2)cc1,> 100
2,CC(=O)Nc1ccc(-c2nc3cc(Cl)c(Cl)cc3[nH]2)cc1,> 100
3,CC(=O)Nc1ccc(-c2nc3cc([N+](=O)[O-])ccc3[nH]2)cc1,> 100

# Test system: Bovine viral diarrhea virus 1
# Test: Antiviral activity against Bovine viral diarrhea virus NADL infected in MDBK cells assessed as protection from virus-induced cytopathogenicity administered up to 6 hrs post infection measured after 24 to 36 hrs by plaque reduction assay
# Assay type: functional, organism-based
# Details: Bovine viral diarrhea virus 1-NADL
# Outline: as §4
row,Structure (SMILES),Activity
1,CC(=O)Nc1ccc(-c2nc3cc([N+](=O)[O-])ccc3[nH]2)cc1,Active

# Test system: Hepatitis C virus
# Test: Antiviral activity against HCV Con1 expressed in human HuH7 cells assessed as NS4A expression after 72 hrs by ELISA-based replicon assay
# Assay type: functional, organism-based, Hepacivirus hominis
# Details: isolate Con1, Huh-7, 72 h
# Outline: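 GS4.1 cells (Huh-7 carrying HCV Con1 subgenomic replicon) at 7.5 × 10^3/well. Ten twofold compound dilutions (top 75 µM), 0.5% DMSO, 72 h at 37 °C; replicon-free Huh-7 as negative control. NS4A measured by ELISA with anti-NS4A mAb A-236, peroxidase secondary and o-phenylenediamine, absorbance 492 nm. EC50 by four-parameter sigmoidal fit.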
row,Structure (SMILES),EC50 [µM]
1,CC(=O)Nc1ccc(-c2nc3cc(Cl)c(Cl)cc3[nH]2)cc1,32
2,CC(=O)Nc1ccc(-c2nc3cc([N+](=O)[O-])ccc3[nH]2)cc1,38

# Test system: Yellow fever virus
# Test: Antiviral activity against Yellow fever virus 17D infected in BHK cells assessed as protection from virus-induced cytopathogenicity after 3 to 4 days by MTT method
# Assay type: functional, organism-based
# Details: not given
row,Structure (SMILES),EC50 [µM]
1,Nc1ccc(-c2nc3cc([N+](=O)[O-])ccc3[nH]2)cc1,> 100
2,CC(=O)Nc1ccc(-c2nc3cc(Cl)c(Cl)cc3[nH]2)cc1,> 100
3,CC(=O)Nc1ccc(-c2nc3cc([N+](=O)[O-])ccc3[nH]2)cc1,> 100

# Test system: not listed separately
# Test: Cytotoxicity against MDBK cells after 48 to 96 hrs by MTT assay
# Assay type: cell-based, Bos taurus
# Details: cattle, MDBK cells
# Outline: as §3
row,Structure (SMILES),CC50 [µM]
1,Nc1ccc(-c2nc3cc([N+](=O)[O-])ccc3[nH]2)cc1,79
2,CC(=O)Nc1ccc(-c2nc3cc(Cl)c(Cl)cc3[nH]2)cc1,58
3,CC(=O)Nc1ccc(-c2nc3cc([N+](=O)[O-])ccc3[nH]2)cc1,> 100

# Test system: Bovine viral diarrhea virus 1
# Test: Antiviral activity against Bovine viral diarrhea virus NADL infected in MDBK cells assessed as protection from virus-induced cytopathogenicity after 3 to 4 days by MTT method
# Assay type: functional, organism-based, Bovine viral diarrhea virus 1-NADL
# Details: Bovine viral diarrhea virus isolates and strains, MDBK
# Outline: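 Cytopathogenicity protection assay. MDBK cells at 3 × 10^4/well, grown overnight to confluence. Infected with BVDV NADL at m.o.i. 0.01 in MEM-E with 0.5% inactivated FBS, 1 mM Na pyruvate and 1% kanamycin. Serial compound dilutions added after 1 h. After 3–4 days at 37 °C, viability read by MTT; EC50 is the concentration giving 50% protection.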
row,Structure (SMILES),EC50 [µM]
1,Nc1ccc(-c2nc3cc([N+](=O)[O-])ccc3[nH]2)cc1,1.5
2,CC(=O)Nc1ccc(-c2nc3cc(Cl)c(Cl)cc3[nH]2)cc1,1
3,CC(=O)Nc1ccc(-c2nc3cc([N+](=O)[O-])ccc3[nH]2)cc1,0.8

# Test system: Bovine viral diarrhea virus 1
# Test: Antiviral activity against Bovine viral diarrhea virus NADL infected in MDBK cells assessed as inhibition of viral replication administered up to 4 hrs post infection measured after 24 to 36 hrs by plaque reduction assay
# Assay type: functional, organism-based
# Details: Bovine viral diarrhea virus 1-NADL
# Outline: as §4
row,Structure (SMILES),Activity
1,CC(=O)Nc1ccc(-c2nc3cc([N+](=O)[O-])ccc3[nH]2)cc1,Active

# Test system: not listed separately
# Test: Inhibition of Bovine viral diarrhea virus NADL NS5B Cdelta24 RNA dependent RNA polymerase expressed in Escherichia coli after 30 mins by fluorescence assay
# Design: species or system Bovine viral diarrhea virus 1-NADL
# Details: not given
# Outline: as §1
row,Structure (SMILES),IC50 [µM]
1,Nc1ccc(-c2nc3cc([N+](=O)[O-])ccc3[nH]2)cc1,18
2,CC(=O)Nc1ccc(-c2nc3cc(Cl)c(Cl)cc3[nH]2)cc1,3
3,CC(=O)Nc1ccc(-c2nc3cc([N+](=O)[O-])ccc3[nH]2)cc1,12

# Test system: Vesicular stomatitis virus
# Test: Antiviral activity against VSV Indiana lab infected in african green monkey Vero cells after 2 days by plaque reduction assay
# Assay type: functional, organism-based
# Details: not given
row,Structure (SMILES),Activity
1,Nc1ccc(-c2nc3cc([N+](=O)[O-])ccc3[nH]2)cc1,inactive
2,CC(=O)Nc1ccc(-c2nc3cc(Cl)c(Cl)cc3[nH]2)cc1,inactive
3,CC(=O)Nc1ccc(-c2nc3cc([N+](=O)[O-])ccc3[nH]2)cc1,inactive

# Test system: Human immunodeficiency virus 1
# Test: Antiviral activity against HIV1 3B infected in human MT4 cells assessed as protection from virus-induced cytopathogenicity after 4 days by MTT method
# Assay type: functional, organism-based
# Details: not given
# Outline: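 MT-4 cells, 1 × 10^4/well in RPMI with or without serial compound dilutions, infected with HIV-1 IIIB, 100 CCID50 (m.o.i. 0.01). Protection from virus-induced cytopathogenicity read by MTT.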
row,Structure (SMILES),Activity
1,Nc1ccc(-c2nc3cc([N+](=O)[O-])ccc3[nH]2)cc1,inactive
2,CC(=O)Nc1ccc(-c2nc3cc(Cl)c(Cl)cc3[nH]2)cc1,inactive
3,CC(=O)Nc1ccc(-c2nc3cc([N+](=O)[O-])ccc3[nH]2)cc1,inactive
